Source: ChEMBL document CHEMBL3352274, “Oxadiazoles and thiadiazoles: novel α-glucosidase inhibitors” (Bioorg Med Chem, 2014)

How the values were obtained:
[1] = Inhibition of alpha-glucosidase (unknown origin) using p-nitrophenyl-alpha-D-glucopyranoside substrate measured up to 30 mins by multiplate spectrophotometry; set-up: species or system Homo sapiens
Summary of the method: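 Enzyme 0.2 U/mL in phosphate buffered saline, preincubated with test compounds at various concentrations, 15 min, 37 °C. Assay in 0.1 M phosphate buffer pH 6.8 at 37 °C. Triplicate reactions, acarbose as standard. % inhibition = 100 − (OD test/OD control) × 100. IC50 by enzyme kinetics fitting.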

[2] = Competitive inhibition of alpha-glucosidase (unknown origin) by Lineweaver-Burk plot; set-up: species or system Homo sapiens
Summary of the method: (§1)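 Mode of inhibition from Lineweaver–Burk plots (1/rate vs 1/substrate concentration) at varying inhibitor concentrations, tracking Km and Vmax. Ki from secondary re-plots of Lineweaver–Burk slopes vs inhibitor concentration and from Dixon plots (1/rate vs inhibitor concentration). Each point mean of three experiments.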

[3] = Non-competitive inhibition of alpha-glucosidase (unknown origin) by Lineweaver-Burk plot; set-up: species or system Homo sapiens; summary of the method: as §1
3T3 = assay: Cytotoxicity against […] 3T3 cells by MTT assay; conditions: Mus musculus, NIH3T3
[4] = molecular target: Carbonic anhydrase 2 (Bos taurus) (UniProt P00921); assay: Inhibition of carbonic anhydrase 2 (unknown origin) using 4-NPA substrate after 15 mins by spectrophotometry
Serpentes = assay: (§2) Inhibition of snake venom phosphodiesterase 1 using bis(p-nitrophenyl) phosphate substrate after 30 mins by spectrophotometry; set-up: concentration or dose not given beside the values
Summary of the method: (§3)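 Assayed in 33 mM Tris–HCl buffer (pH 8.8) with 30 mM Mg-acetate as co-factor, 0.000742 U of enzyme and 0.33 mM substrate. After 30 min of incubation, activity was followed at 37 °C as p-nitrophenol release at 410 nm. Initial rates were taken as change in OD/min. All reactions were run in triplicate, with EDTA as positive control.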

[5] = as §2; set-up: species or system Serpentes; summary of the method: as §3

Compound | IC50 [1] | IC50 ([1]; read-out: IC50) | other results
C[C@H]1O[C@H](O[C@H]2[C@H](O)[C@@H](O)[C@@H](O[C@H]3[C@H](O)[C@@H](O)C(O)O[C@@H]3CO)O[C@@H]2CO)[C@H](O)[C@@H](O)[C@@H]1N[C@H]1C=C(CO)[C@@H](O)[C@H](O)[C@H]1O (some centres undefined) [ACARBOSE] |  | 937 µM | Ki [2]: 890 µM
O=C(CSc1nnc(-c2ccc(Cl)cc2)o1)c1cccc(F)c1 |  | 49.1 µM | 
COc1ccccc1C(=O)CSc1nnc(-c2ccc(OCc3ccccc3)cc2)o1 |  | 11.8 µM | Ki [3]: 4.36 µM; IC50 (3T3): > 30 µM; IC50 [4]: Not Active; inhibition [4]: 33%; inhibition (Serpentes): 8.5%; IC50 [5]: Not Active
O=C(CSc1nnc(SCC(=O)c2ccccc2)s1)c1ccccc1 |  | 10.8 µM | IC50 (3T3): > 30 µM; IC50 [4]: Not Active; inhibition [4]: 33.8%; Ki [2]: 6 µM; inhibition (Serpentes): 12.3%; IC50 [5]: Not Active
O=C(CSc1nnc(-c2cccnc2)o1)c1ccc(-c2ccccc2)cc1 |  | 125 µM | 
O=C(CSc1nnc(-c2ccccc2)o1)c1ccc(Br)cc1 | Not Active |  | 
O=C(CSc1nnc(-c2ccc(Cl)cc2)o1)c1ccc(Cl)cc1 | Not Active |  | 
O=C(CSc1nnc(-c2ccc(OCc3ccccc3)cc2)o1)c1cccc(O)c1 |  | 17.9 µM | Ki [3]: 11.2 µM; IC50 (3T3): > 30 µM; IC50 [4]: Not Active; inhibition [4]: 48.2%; inhibition (Serpentes): 1.8%; IC50 [5]: Not Active
COc1ccc(C(=O)CSc2nnc(-c3ccc(Cl)cc3)o2)cc1 | Not Active |  | 
O=C(CSc1nnc(-c2ccccc2)o1)c1cccc(Cl)c1 | Not Active |  | 
COc1cccc(C(=O)CSc2nnc(-c3ccccc3)o2)c1 |  | 184 µM | 
COc1cccc(C(=O)CSc2nnc(-c3ccc(Cl)cc3)o2)c1 | Not Active |  | 
O=C(CSc1nnc(SCC(=O)c2cccc(F)c2)s1)c1cccc(F)c1 |  | 24.6 µM | 
O=C(CSc1nnc(-c2ccccc2)o1)c1cccc(F)c1 | Not Active |  | 
O=C(CSc1nnc(-c2cccnc2)o1)c1cc2ccccc2oc1=O | Not Active |  | 
O=C(CSc1nnc(SCC(=O)c2cccc(O)c2)s1)c1cccc(O)c1 |  | 20.4 µM | Ki [3]: 14.3 µM; IC50 (3T3): > 30 µM; IC50 [4]: Not Active; inhibition [4]: 42.9%; inhibition (Serpentes): 4.6%; IC50 [5]: Not Active
COc1ccccc1C(=O)CSc1nnc(SCC(=O)c2ccccc2OC)s1 |  | 94.3 µM | 
O=C(CSc1nnc(-c2ccc(Cl)cc2)o1)c1cc2ccccc2oc1=O | Not Active |  | 
O=C(CSc1nnc(-c2ccc(Cl)cc2)o1)c1cccc(O)c1 |  | 24.1 µM | Ki [3]: 12 µM; IC50 (3T3): > 30 µM; IC50 [4]: Not Active; inhibition [4]: 9%; inhibition (Serpentes): 26%; IC50 [5]: Not Active
O=C(CSc1nnc(-c2ccccc2)o1)c1ccc(Cl)c(Cl)c1 |  | 74.2 µM | 

Now from value to compound, other results behind:

IC50 [1] | IC50 ([1]; read-out: IC50) | Compound | other results
Not Active |  | COc1ccc(C(=O)CSc2nnc(-c3ccc(OCc4ccccc4)cc3)o2)cc1 | 
Not Active |  | O=C(CSc1nnc(-c2cccnc2)o1)c1ccc(Cl)cc1 | 
Not Active |  | O=C(CSc1nnc(SCC(=O)c2ccc([N+](=O)[O-])cc2)s1)c1ccc([N+](=O)[O-])cc1 | 
 | 51.8 µM | O=C(CSc1nnc(SCC(=O)c2ccc(-c3ccccc3)cc2)s1)c1ccc(-c2ccccc2)cc1 | 
Not Active |  | O=C(CSc1nnc(-c2ccc(Cl)cc2)o1)c1cccc(Cl)c1 | 
Not Active |  | O=C(CSc1nnc(-c2cccnc2)o1)c1ccc([N+](=O)[O-])cc1 | 
Not Active |  | O=C(CSc1nnc(SCC(=O)c2ccc(Cl)cc2)s1)c1ccc(Cl)cc1 | 
Not Active |  | O=C(CSc1nnc(-c2ccc(Cl)cc2)o1)c1ccc(-c2ccccc2)cc1 | 
 | 166 µM | O=C(CSc1nnc(SCC(=O)c2ccc(Br)cc2)s1)c1ccc(Br)cc1 | 
Not Active |  | COc1ccc(C(=O)CSc2nnc(SCC(=O)c3ccc(OC)cc3)s2)cc1 | 
Not Active |  | O=C(CSc1nnc(-c2cccnc2)o1)c1cccc(O)c1 | 
 | 81.6 µM | COc1ccccc1C(=O)CSc1nnc(-c2ccc(Cl)cc2)o1 | 
Not Active |  | COc1ccc(C(=O)CSc2nnc(-c3ccccc3)o2)cc1 | 
Not Active |  | O=C(CSc1nnc(SCC(=O)c2ccc(Cl)c(Cl)c2)s1)c1ccc(Cl)c(Cl)c1 | 
Not Active |  | O=C(CSc1nnc(-c2ccccc2)o1)c1ccc(Cl)cc1 | 
Not Active |  | O=C(CSc1nnc(-c2cccnc2)o1)c1ccc(Br)cc1 | 
 | 112 µM | O=C(CSc1nnc(-c2ccccc2)o1)c1cccc(O)c1 | 
Not Active |  | O=C(CSc1nnc(-c2cccnc2)o1)c1cccc(F)c1 | 
